Source: PubChem
FN deposition inh – fibronectin deposition inhibition. 350,000 tested, 0.086% active. AH1F fibroblasts, Alexa488-fibronectin deposition fluorescence, overnight. AID 743247. inhibition, % at 12.6 µM;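 active = mean inhibition across replicates of 30% or more, regardless of how many single replicates reach that level; inconclusive = mean under 30% yet at least half of replicates reach 30%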
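test system = AH1F fibroblasts assembling fluorescent fibronectin matrix | quantity = 10000 AH1F cells per well | buffer or medium = DMEM plus 2% serum, read in PBS | doses = single dose, pinned | incubation = 1 h cell attachment, overnight exposure to compound and label | detection = fluorescence at 485 nm excitation, 525 nm emission | read-out basis = inhibition from reduced deposited-fibronectin fluorescence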
HIV Env fusion – HIV envelope-mediated fusion inhibition. HeLa-JRFL Env/CEM21 cell fusion, luciferase. inhibition, % at 12.3 µM. 360,000 tested, 1.1% active;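 active = mean replicate inhibition score of at least 50 and every replicate individually at or above 50; inconclusive = only one of the two criteria met; inactive = mean below 50 and not all replicates reaching 50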
DENV2 CPE rescue – protects cells from dengue virus 2 cytopathic effect | CPE inhibition, % at 9.99 µM | 350,000 tested, 1.7% active | DENV2-infected cells, cytopathic effect rescue, plate reader | AID 651640; in the data active = CPE inhibition above about 20%, passing the limit was not always enough; inconclusive = no clear call, values can overlap the other calls; tested in BHK-21 cells
Ecoli rRNA inh – selective bacterial rRNA inhibition in E. coli; 350,000 tested, 1.6% active; E. coli WT GFP vs humanized-ribosome RFP mutants, fluorescence, 24 h; active compounds read low; DMSO median 0, no signal -100; GFP signal change (wild-type ribosome), % (test concentration not listed);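 active = significant combined selectivity score with lowered wild-type GFP, culture density cut under 30%, mutant RFP and density less affected; inactive = any of these conditions unmet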
PglD inh – blocks C. jejuni PglD acetyltransferase activity | purified PglD enzyme, DTNB colorimetric CoA detection | inhibition, % at 12.5 µM | 360,000 tested, 0.098% active | AID 602405; in the data active = inhibition above about 16%, passing the limit was not always enough; inconclusive = no clear call, values can overlap the other calls
PGC1a acetyl inh – lowers PGC1a acetylation signal in U2OS cells. AlphaScreen anti-acetyl-lysine; with virally co-expressed GCN5 acetyltransferase. inhibition, % at 15.6 µM. 350,000 tested, 0.17% active;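 active = every replicate shows inhibition of at least 40%; inconclusive = mean inhibition at least 40% but some replicate below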
Large screens that a line does not name were inactive; [ ] = remark or other dose. Sampled rows, rich in hits. Any-hit rate of the full collection: about 3.5%.

C=CCOc1cccc(C(=O)N2CCCC(Nc3ccc(F)cc3)C2)c1 (stereo not given)	DENV2 CPE rescue inconclusive, Ecoli rRNA inh -26 (no result: FN deposition inh)
O=C(CN1CCOCC1)N1[C@@H]2CNc3ccccc3[C@@H]2[C@@H]1CO	none (no result: HIV Env fusion)
Cc1ccc(S(=O)(=O)Nc2ccc3c(c2)C(=O)N([C@H](C)CO)C[C@@H](C)[C@@H](CN(C)CC2CCCCC2)OCCCC[C@@H](C)O3)cc1	none (no result: FN deposition inh)
O=C(C[C@@H]1C[C@H]2c3cc(NC(=O)Nc4ccccc4)ccc3O[C@H]2[C@@H](CO)O1)NCc1ccccn1	none
CC(C)NC(=O)Nc1ccc2c(c1)CC(=O)N([C@@H](C)CO)C[C@H](C)[C@H](CN(C)S(=O)(=O)c1cccs1)O2	HIV Env fusion 57[16.7 µM]
CCN(CC(=O)Nc1cccc(OC)c1)CC(=O)Nc1ccc(Br)c(C)c1	Ecoli rRNA inh -54
Cc1cc(F)ccc1C(O)c1ncc(-c2ccccc2C(F)(F)F)[nH]1 (stereo not given)	DENV2 CPE rescue 60 (no result: PGC1a acetyl inh)
CCS(=O)(=O)Nc1ccc2c(c1)C(=O)N(C)C[C@@H](OC)[C@H](C)CN(C(=O)C1CCC1)[C@@H](C)CO2	none (no result: FN deposition inh)
Cc1oc2c(Cl)c(Cl)c(O)c(CN(C)C)c2c1C(=O)c1ccc(Cl)cc1	HIV Env fusion 64
O=C(/C=C1\NC2(CCCC2)Cc2ccccc21)C(=O)N/N=C/c1ccc(O)c(O)c1	Ecoli rRNA inh -21 (no result: PglD inh, PGC1a acetyl inh)
CCO[C@@H]1OC(C(=O)NCc2nc3ccccc3[nH]2)=C[C@H](c2coc3ccccc3c2=O)[C@H]1CCCO	DENV2 CPE rescue 50
CNC[C@H]1Oc2ccc(N(C)C)cc2C(=O)N([C@@H](C)CO)C[C@@H]1C	none
COc1ccc(NC(=O)Nc2ccc3c(c2)N(C)C(=O)CS3)cc1Cl	HIV Env fusion 76 (no result: FN deposition inh, DENV2 CPE rescue, Ecoli rRNA inh, PglD inh)
NC(c1csc(NC(=O)Nc2ccccc2Cl)n1)C1CCCCC1 (stereo not given)	none (no result: HIV Env fusion)
CO[C@@H]1CN(C)C(=O)c2cc(NC(=O)C3CCC3)ccc2OC[C@@H](C)N(Cc2ccc(F)cc2)C[C@H]1C	none (no result: HIV Env fusion, PGC1a acetyl inh)
CCOC(=O)C1CSCCS(=O)(=O)N1Cc1ccc(Br)cc1 (stereo not given)	none (no result: PglD inh, PGC1a acetyl inh)
O=S(=O)(c1cnc(Cl)c(Br)c1)N1CCc2ccccc21	none
O=C(O)c1ccc(S(=O)(=O)c2ccc3c(c2)C(=O)N(c2ccc(O)cc2)C3=O)cc1	Ecoli rRNA inh -36 (no result: PglD inh)
CCCCCCCC(=O)Nc1cc(C(=O)NCc2ccc(C)cc2)ccc1N1CCC2(CC1)CC(c1ccccc1)=NO2	DENV2 CPE rescue 27
O=C(c1ccccc1)c1ccc(OCCOCCN2CCN(Cc3ccccc3)CC2)cc1	Ecoli rRNA inh -36 (no result: FN deposition inh, PglD inh)
CCOc1cccc(/C=C/c2ccc3cccc(O)c3n2)c1OC	Ecoli rRNA inh -37
C[C@H](CO)N1C[C@H](C)[C@@H](CN(C)Cc2ccc3c(c2)OCO3)Oc2c(NC(=O)Nc3ccccc3)cccc2C1=O	none (no result: FN deposition inh, HIV Env fusion)
COc1ccc2c3c([nH]c2c1)[C@@H](CO)N(Cc1ccncc1)CC31CCN(Cc2ccc(-c3ccccn3)cc2)CC1	none (no result: FN deposition inh, HIV Env fusion, PglD inh)
CCC(=O)N1C[C@@H](C)[C@@H](OC)CN(C)C(=O)c2cc(NS(C)(=O)=O)ccc2OC[C@@H]1C	none (no result: HIV Env fusion)
COc1ccc2c3c([nH]c2c1)[C@H](CO)N(Cc1ccccc1F)CC31CN(C(=O)C2CCCC2)C1	DENV2 CPE rescue 24 (no result: FN deposition inh, HIV Env fusion, PglD inh, PGC1a acetyl inh)
Cc1ccc(S(=O)(=O)Oc2ccccc2/C=N/Nc2ccc(C(=O)O)cc2)cc1	Ecoli rRNA inh -33
COc1ccc(CC(=O)O/N=C(\N)c2ccncc2)cc1	none (no result: PglD inh, PGC1a acetyl inh)
CCc1ccc(NC2=CC(=O)C(=O)c3ccccc32)cc1	Ecoli rRNA inh -24 (no result: PglD inh, PGC1a acetyl inh)
CCCCN(C(C)=O)C1CC(=O)N(c2ccc(OCCC)cc2)C1=O (stereo not given)	HIV Env fusion inconclusive
O=C(c1ccccc1)N1Cc2ccccc2[C@@H]2OC(c3ccc(OCCCO)cc3)=N[C@]2(Cc2ccccc2)C1=O	none (no result: FN deposition inh, Ecoli rRNA inh)
C=CCn1c(SCC(=O)NCC)nnc1-c1cc2c(s1)CCC(CC)C2 (stereo not given)	none (no result: HIV Env fusion, PGC1a acetyl inh)
CC1=CC(C)(C)N(C(=O)CSc2nnc(N)s2)c2cc(C)c(C)cc21	none (no result: DENV2 CPE rescue, Ecoli rRNA inh)
COc1ccc(/C(C)=N/Nc2nc(C)c(C(C)=O)s2)cc1	none (no result: PGC1a acetyl inh)
O=c1[nH]c(Nc2ccc(F)cc2)cc2ccccc12	PglD inh 32 (no result: DENV2 CPE rescue)
CC(C)NC(=O)Nc1ccc2c(c1)C(=O)N([C@@H](C)CO)C[C@H](C)[C@H](CN(C)Cc1ccc(C(=O)O)cc1)OCCCC[C@@H](C)O2	DENV2 CPE rescue 25
CO[C@H]1CN(C)C(=O)c2cc(NC(=O)Nc3cccc(F)c3)ccc2OC[C@H](C)NC[C@H]1C	DENV2 CPE rescue inconclusive (no result: HIV Env fusion)
COc1ccc(NC2CCCN(C(=O)c3cccc(N4CCNC4=O)c3)C2)cc1 (stereo not given)	none
CCOc1ccc(C(=O)NCC(c2ccco2)N2CCOCC2)cc1 (stereo not given)	DENV2 CPE rescue 26 (no result: PGC1a acetyl inh)
CC(C)C[C@@H](C)C(=O)N(Cc1ccccc1)c1ccccc1	Ecoli rRNA inh -35 (no result: PGC1a acetyl inh)
CC(C)c1nnc(NC(=O)C2CCN(C(=O)Nc3ccc(Cl)cc3)CC2)s1	Ecoli rRNA inh -23
O=C(Nc1ccccc1Cc1ccccc1)c1ccccc1NS(=O)(=O)c1ccc(Cl)s1	HIV Env fusion 67 (no result: DENV2 CPE rescue, Ecoli rRNA inh, PGC1a acetyl inh)
C[C@@H]1CCCCO[C@H](CN(C)C(=O)NC2CCCCC2)[C@@H](C)CN([C@@H](C)CO)C(=O)c2cc(NC(=O)CCC(F)(F)F)ccc2O1	none (no result: FN deposition inh, PGC1a acetyl inh)
CN1C[C@H]2[C@@H](c3ccccc31)[C@H](CO)N2S(=O)(=O)c1ccccc1	none (no result: HIV Env fusion)
COc1ccc([C@H]2CC(=O)C=C(c3ccc(F)cc3OCc3ccccc3)C2)cc1OC	HIV Env fusion 72 (no result: PGC1a acetyl inh)
COc1ccc(S(=O)(=O)Nc2ccc3c(c2)CC(=O)N([C@H](C)CO)C[C@H](C)[C@H](CN(C)S(=O)(=O)c2c(C)noc2C)O3)cc1	HIV Env fusion 57[16.7 µM]
CCCN1C[C@@H](C)[C@H](OC)CN(C)C(=O)c2ccc(NC(=O)Nc3c(C)noc3C)cc2OC[C@@H]1C	DENV2 CPE rescue 22
C[C@@H]1CN([C@@H](C)CO)C(=O)c2cccc(NC(=O)C3CCOCC3)c2O[C@@H]1CN(C)CC1CCCCC1	none
COc1ccc(NC(=O)N(C)C[C@@H]2OCCCC[C@@H](C)Oc3ccc(NC(=O)CCCN(C)C)cc3C(=O)N([C@@H](C)CO)C[C@H]2C)cc1	DENV2 CPE rescue 67 (no result: FN deposition inh)
O=C(Nc1ccccc1Cl)N1C[C@@H]2[C@H](c3ccccc31)[C@@H](CO)N2Cc1ccncc1	none (no result: HIV Env fusion)
Cc1ccc(SCCN2CCC(NC(=O)OCc3ccccc3)CCC2=O)cc1 (stereo not given)	DENV2 CPE rescue 32
COc1ccc(CN(C)C[C@H]2OCCCC[C@@H](C)Oc3ccc(NS(=O)(=O)c4ccc(OC)cc4)cc3C(=O)N([C@H](C)CO)C[C@@H]2C)cc1	none
O=C(C[C@H]1CC[C@@H]2[C@H](COC[C@H](O)CN2S(=O)(=O)c2cccc(Cl)c2)O1)N1CCOCC1	DENV2 CPE rescue 21 (no result: HIV Env fusion)
